According to publication PMC5783296 (SLAS discovery : advancing life sciences R & D, 2017):
Counter-ions that a name gives are not always drawn. Blank lines part the entries; values can stand above or below the molecule they belong to.

Legend:
[1] = target: T1, interaction between NHP2L1 and U4 5′SL (Homo sapiens, UniProt P55769); test: TR-FRET HTS assay of NHP2L1-U4 interaction; format: binding; conditions: for potency in dose response screening (IC50 ranking): dose responsive analysis, ten 1:3 dilutions, TR-FRET; for disruption of the interaction of U4 and NHP2L1: TR-FRET dose response, camptothecin derivatives
T1 sequence (P55769 1-128): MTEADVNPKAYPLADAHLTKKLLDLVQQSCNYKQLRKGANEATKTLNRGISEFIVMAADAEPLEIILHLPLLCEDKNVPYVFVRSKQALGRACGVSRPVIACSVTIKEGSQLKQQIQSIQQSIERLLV

[2] = system: pre-mRNA splicing (pTN23 reporter) in HEK293 cells; test: pTN23 splicing reporter assay; format: cell-based, Human; conditions: HEK293, topotecan 250nM, 24 hours
NHP2L1 U4 complex [3] = target: T2, NHP2L1 U4 complex (Homo sapiens, UniProt P55769); test: Electrophoretic gel mobility shift assay; format: binding; conditions: topotecan 0.2, 2, 20, 200 μM
T2 sequence (P55769 1-128): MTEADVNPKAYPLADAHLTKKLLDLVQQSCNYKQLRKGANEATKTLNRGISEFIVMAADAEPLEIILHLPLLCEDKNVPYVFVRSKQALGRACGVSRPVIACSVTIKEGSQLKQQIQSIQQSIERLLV
How it was run: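 Recombinant NHP2L1 (E. coli BL21(DE3), Ni-chelate then gel filtration) plus biotinylated U4 5′SL, ±test compound, 45 min at room temperature in 20 mM Tris-HCl pH 7.6, 150 mM NaCl, 0.1% Triton X-100, 2 mM DTT, 0.5 g/L tRNA. Run on 6% retardation gel, 0.5× TBE, 100 V, 60 min, then nylon transfer and chemiluminescent detection. Shifted band quantified by densitometry as % of complex without compound.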

NHP2L1 U4 complex [4] = target: T2, NHP2L1 U4 complex; test: NMR of NHP2L1-U4 complex with topotecan; format: binding
How it was run: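 15N-labelled NHP2L1 was premixed 1:1 with unlabelled U4 5′SL in pH 5.0 phosphate buffer (100 mM NaCl, 10% D2O, 2% DMSO-d6), with backbone assigned from HNCA/HNCACB. Chemical shift perturbations were read from 2D [15N,1H] HSQC/TROSY at 64 scans, and at 400 scans for the 1:1:20 TROSY.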

NHP2L1 protein = target: T3, NHP2L1 protein (Homo sapiens, UniProt P55769); test: Surface plasmon resonance, immobilized NHP2L1; format: binding; conditions: max 50μM, OneStep gradient injection, 20° C
T3 sequence (P55769 1-128): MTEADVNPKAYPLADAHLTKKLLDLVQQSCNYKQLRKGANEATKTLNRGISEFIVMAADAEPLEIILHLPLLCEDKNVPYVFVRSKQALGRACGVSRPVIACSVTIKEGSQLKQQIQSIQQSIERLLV

U4 5′ SL [5] = test: 1D NMR titration of U4 5′SL; format: binding; conditions: U4:topotecan 1:0 to 1:10
How it was run: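 Solution NMR at pH 5.0 (100 mM NaCl, 100 mM sodium phosphate, 10% D2O, 2% DMSO-d6). U4 5′SL at 100 μM with increasing test compound, monitored by 1D and 2D [1H,1H] TOCSY (60 ms mixing) and NOESY (100 ms mixing) spectra.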

U4 5′ SL [6] = test: Surface plasmon resonance, immobilized U4 5′SL; format: binding; conditions: max 50μM, OneStep gradient injection, 20° C
[7] = target: T4, NHP2L1 (15.5K), His-tagged (UniProt P55769 1-128); test: TR-FRET
T4 sequence: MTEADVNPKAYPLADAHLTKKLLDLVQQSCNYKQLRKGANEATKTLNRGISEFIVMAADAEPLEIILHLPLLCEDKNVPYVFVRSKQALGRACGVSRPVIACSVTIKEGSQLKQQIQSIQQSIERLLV

Molecule: CC[C@@]1(O)C(=O)OCc2c1cc1n(c2=O)Cc2cc3cc(O)ccc3nc2-1 [10-OH-(S)-camptothecin]
potency in dose response screening (IC50 ranking) [1]: among the most potent inhibitors

Molecule: CC[C@@]1(O)C(=O)OCc2c1cc1n(c2=O)Cc2cc3c(CNC)c(O)ccc3nc2-1 [N-demethyl-topotecan, N-Desmethyl topotecan]
disruption of the interaction of U4 and NHP2L1 [1]: able to disrupt the interaction of U4 and NHP2L1

Molecule: CCc1c2c(nc3ccc(O)cc13)-c1cc3c(c(=O)n1C2)COC(=O)[C@]3(O)CC [SN-38]
disruption of the interaction of U4 and NHP2L1 [1]: able to disrupt the interaction of U4 and NHP2L1
potency in dose response screening (IC50 ranking) [1]: among the most potent inhibitors

Molecule: CC[C@@]1(O)C(=O)OCc2c1cc1n(c2=O)Cc2cc3ccccc3nc2-1 [camptothecin, (S)-camptothecin]
disruption of the interaction of U4 and NHP2L1 [1]: less effective at disrupting the NHP2L1 and U4 interaction

Molecule: CCc1c2c(nc3ccc(OC(=O)N4CCC(N5CCCCC5)CC4)cc13)-c1cc3c(c(=O)n1C2)COC(=O)[C@]3(O)CC [irinotecan]
disruption of the interaction of U4 and NHP2L1 [1]: less effective at disrupting the NHP2L1 and U4 interaction

inhibition at 15 µM ([1]; read-out: percentage of inhibition in primary screening): 81.6%
Molecule: CC[C@@]1(O)C(=O)OCc2c1cc1n(c2=O)Cc2cc3c(CN(C)C)c(O)ccc3nc2-1 [topotecan hydrochloride]

binding to NHP2L1 by SPR (NHP2L1 protein): markedly less binding to NHP2L1
potency in dose response screening (IC50 ranking) [1]: among the most potent inhibitors
binding to U4 by SPR (U4 5′ SL [6]): binds to U4 in a time-dependent manner
Molecule: CC[C@@]1(O)C(=O)OCc2c1cc1n(c2=O)Cc2cc3c(CN(C)C)c(O)ccc3nc2-1 [topotecan, Topotecan]
splicing efficiency (ratio of luciferase to β-galactosidase activities) ([2]; p<0.001): significantly decreased splicing efficiency
β-galactosidase activities ([2]; p=0.4): without changing significantly β–galactosidase activities
inhibition of NHP2L1-U4 5′SL shift (NHP2L1 U4 complex [3]): greater inhibition with increasing concentrations
direct binding to NHP2L1-U4 complex by 1D NMR (NHP2L1 U4 complex [4]; 1D spectrum of complex): able to directly bind to the NHP2L1-U4 complex
displacement of NHP2L1 from U4 by 2D NMR (NHP2L1 U4 complex [4]; NHP2L1:U4:topotecan 1:1:20 (2mM topotecan)): displaces NHP2L1 from U4 only at high concentrations
disruption of the interaction of U4 and NHP2L1 [1]: able to disrupt the interaction of U4 and NHP2L1
binding to U4 5′ SL by 1D NMR (U4 5′ SL [5]): binding of topotecan to U4 5′ SL was confirmed

Molecule: AUCGUAGCCAAUGAGGUUUAUCCGAGGCGCGAU (structured_RNA) [Cy5-U4 5'SL]
Kd [7]: 0.68 nM
